Reference: ChEMBL document CHEMBL4321803 (J Med Chem, 2019)
Active and inactive are the calls of the source. No cut-off for these calls is given here.

Key:
[1] = Inhibition of bacterial class B1 metallo beta-lactamse VIM-2 assessed as reduction in breakdown of cephalosporin FC-5 after 10 mins by fluorescence method; design: species or system Bacteria
Summary of the method: (§1)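 Enzyme levels: L1 50 pM, IMP-1 20 pM, NDM-1 20 pM, VIM-1 100 pM, VIM-2 500 pM. Inhibitor pre-incubated with enzyme 10 min. Initial rates by fluorescence (ex 380/em 460 nm). Four-parameter fit for IC50.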

[2] = Inhibition of bacterial class B1 metallo beta-lactamase NDM-1 assessed as reduction in breakdown of cephalosporin FC-5 after 10 mins by fluorescence method; design: species or system Bacteria
Summary of the method: (§2)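 Enzyme levels: L1 50 pM, IMP-1 20 pM, NDM-1 20 pM, VIM-1 100 pM, VIM-2 500 pM. Inhibitor pre-incubated with enzyme 10 min. Four-parameter fit for IC50.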

[3] = Inhibition of Pseudomonas aeruginosa class C serine beta-lactamase AmpC assessed as reduction in breakdown of cephalosporin FC-5 after 10 mins by fluorescence method
Summary of the method: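 AmpC at 500 pM was pre-incubated with inhibitor for 10 min at room temperature in phosphate buffer, pH 7.4, with 0.01% (v/v) Triton X-100, then given 5 μM FC5. Initial hydrolysis rates were read by fluorescence (ex 380 nm, em 460 nm), and IC50 was taken from a four-parameter log(inhibitor) vs response fit.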

[4] = Inhibition of bacterial class B1 metallo beta-lactamase VIM-1 assessed as reduction in breakdown of cephalosporin FC-5 after 10 mins by fluorescence method; design: species or system Bacteria; summary of the method: as §2
[5] = Inhibition of bacterial class D serine beta-lactamase OXA-10 assessed as reduction in breakdown of cephalosporin FC-5 after 10 mins by fluorescence method; design: species or system Bacteria
Summary of the method: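 Run in SBL buffer (phosphate pH 7.4, 0.01% v/v Triton X-100) at room temperature with 5 μM FC5. Enzyme levels: OXA-10 250 pM, OXA-48 12.5 nM. Enzyme pre-incubated with inhibitor 10 min. Initial rates by fluorescence (ex 380/em 460 nm). IC50 from a four-parameter log(inhibitor) fit.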

[6] = Inhibition of Aeromonas hydrophila class B2 metallo beta-lactamse CphA assessed as reduction in meropenem hydrolysis after 10 mins by UV absorbance method
[7] = Inhibition of bacterial class D serine beta-lactamase OXA-10 assessed as reduction in breakdown of cephalosporin FC-5 in presence of aqueous sodium bicarbonate after 10 mins by fluorescence method; design: species or system Bacteria
Summary of the method: (§3)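 SBL buffer (phosphate pH 7.4, 0.01% v/v Triton X-100) supplemented with 100 mM NaHCO3, room temperature, FC5 5 μM. Enzyme levels: OXA-10 250 pM, OXA-48 12.5 nM. Inhibitor pre-incubated with enzyme 10 min. Initial rates by fluorescence at 380/460 nm. IC50 from a four-parameter fit.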

[8] = Inhibition of bacterial class B1 metallo beta-lactamase IMP-1 assessed as reduction in breakdown of cephalosporin FC-5 after 10 mins by fluorescence method; design: species or system Bacteria; summary of the method: as §1
[9] = Inhibition of bacterial class D serine beta-lactamase OXA-48 assessed as reduction in breakdown of cephalosporin FC-5 in presence of aqueous sodium bicarbonate after 10 mins by fluorescence method; design: species or system Bacteria; summary of the method: as §3
[10] = Inhibition of Stenotrophomonas maltophilia class B3 metallo beta-lactamse L1 assessed as reduction in breakdown of cephalosporin FC-5 after 10 mins by fluorescence method; summary of the method: as §1
[11] = tested on: Escherichia coli; experiment: Inhibition of metallo beta-lactamase NDM-1 in Escherichia coli S117 assessed as potentiation of cefepime-induced antibacterial activity by measuring cefepime MIC at 10 ug/ml by agar dilution method (Rvb > 64 ug/ml)
Summary of the method: (§4)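 Agar dilution MIC of meropenem or cefepime combined with the inhibitor, against NDM-1-producing clinical isolates of E. coli and K. pneumoniae. Interpreted per EUCAST/CLSI guidelines. Reference strain MICs within ±1 log2 dilution of reference values.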

[12] = tested on: Escherichia coli; experiment: Inhibition of metallo beta-lactamase NDM-1 in Escherichia coli 91N assessed as potentiation of cefepime-induced antibacterial activity by measuring cefepime MIC at 10 ug/ml by agar dilution method (Rvb > 64 ug/ml); summary of the method: as §4
[13] = tested on: Escherichia coli; experiment: Inhibition of metallo beta-lactamase NDM-1 in Escherichia coli S117 assessed as potentiation of meropenem-induced antibacterial activity by measuring meropenem MIC at 10 ug/ml by agar dilution method (Rvb > 64 ug/ml); summary of the method: as §4
[14] = molecular target: Metallo-beta-lactamase type 2 (Klebsiella pneumoniae) (UniProt C7C422); experiment: Inhibition of metallo beta-lactamase NDM-1 in Klebsiella pneumoniae IR43 assessed as potentiation of cefepime-induced antibacterial activity by measuring cefepime MIC at 10 ug/ml by agar dilution method (Rvb > 64 ug/ml); summary of the method: as §4
Sequence of Metallo-beta-lactamase type 2 (Klebsiella pneumoniae) (C7C422 whole entry): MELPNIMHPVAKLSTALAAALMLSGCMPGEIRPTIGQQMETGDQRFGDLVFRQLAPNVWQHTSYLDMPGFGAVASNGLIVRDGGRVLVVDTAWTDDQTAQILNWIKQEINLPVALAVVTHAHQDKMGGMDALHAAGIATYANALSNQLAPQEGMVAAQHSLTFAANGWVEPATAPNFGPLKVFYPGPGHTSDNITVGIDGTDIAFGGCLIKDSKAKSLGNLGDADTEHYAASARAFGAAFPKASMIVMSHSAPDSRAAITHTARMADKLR

[15] = tested on: Escherichia coli; experiment: Inhibition of metallo beta-lactamase NDM-1 in Escherichia coli IR57 assessed as potentiation of cefepime-induced antibacterial activity by measuring cefepime MIC at 10 ug/ml by agar dilution method (Rvb > 64 ug/ml); summary of the method: as §4
[16] = molecular target: Metallo-beta-lactamase type 2 (Klebsiella pneumoniae) (UniProt C7C422); experiment: Inhibition of metallo beta-lactamase NDM-1 in Klebsiella pneumoniae B68-1 assessed as potentiation of cefepime-induced antibacterial activity by measuring cefepime MIC at 10 ug/ml by agar dilution method (Rvb > 64 ug/ml); summary of the method: as §4
[17] = tested on: Bacteria; experiment: Reversible inhibition of bacterial class B1 metallo beta-lactamase NDM-1 assessed as reduction in breakdown of cephalosporin FC-5 after 15 to 180 mins by fluorescence method
[18] = tested on: Escherichia coli; experiment: Inhibition of metallo beta-lactamase NDM-1 in Escherichia coli IR57 assessed as potentiation of meropenem-induced antibacterial activity by measuring meropenem MIC at 10 ug/ml by agar dilution method (Rvb > 64 ug/ml); summary of the method: as §4
[19] = tested on: Escherichia coli; experiment: Inhibition of metallo beta-lactamase NDM-1 in Escherichia coli 91N assessed as potentiation of meropenem-induced antibacterial activity by measuring meropenem MIC at 10 ug/ml by agar dilution method (Rvb > 64 ug/ml); summary of the method: as §4
[20] = molecular target: Metallo-beta-lactamase type 2 (Klebsiella pneumoniae) (UniProt C7C422); experiment: Inhibition of metallo beta-lactamase NDM-1 in Klebsiella pneumoniae B68-1 assessed as potentiation of meropenem-induced antibacterial activity by measuring meropenem MIC at 10 ug/ml by agar dilution method (Rvb > 64 ug/ml); summary of the method: as §4
[21] = Inhibition of bacterial class D serine beta-lactamase OXA-48 assessed as reduction in breakdown of cephalosporin FC-5 after 10 mins by fluorescence method; design: species or system Bacteria
Summary of the method: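 Run in SBL buffer (phosphate pH 7.4, 0.01% v/v Triton X-100) at room temperature with 5 μM FC5. Enzyme pre-incubated with inhibitor 10 min. IC50 from a four-parameter log(inhibitor) fit.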

[22] = molecular target: Beta-lactamase OXA-10 (Pseudomonas aeruginosa, UniProt P14489); experiment: Inhibition of Pseudomonas aeruginosa class D serine beta-lactamase OXA-10 expressed in Escherichia coli BL21(DE3) cells assessed as reduction in breakdown of cephalosporin FC-5 in presence of aqueous sodium bicarbonate after 10 to 300 mins by fluorescence method
Sequence of Beta-lactamase OXA-10 (P14489 whole entry): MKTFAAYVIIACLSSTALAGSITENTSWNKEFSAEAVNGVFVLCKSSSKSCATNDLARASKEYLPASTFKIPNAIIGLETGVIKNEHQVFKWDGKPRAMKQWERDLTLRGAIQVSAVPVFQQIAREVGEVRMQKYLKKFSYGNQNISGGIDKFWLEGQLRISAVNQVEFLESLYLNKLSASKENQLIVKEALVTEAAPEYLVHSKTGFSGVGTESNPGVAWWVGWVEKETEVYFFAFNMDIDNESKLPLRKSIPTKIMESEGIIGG

[23] = Inhibition of Pseudomonas aeruginosa PAO1 class C serine beta-lactamase N-terminal His- tagged AmpC expressed in Escherichia coli BL21(DE3) cells assessed as reduction in breakdown of cephalosporin FC-5 preincubated for 10 to 300 mins followed by cephalosporin FC-5 addition by fluorescence method
[24] = Inhibition of recombinant bacterial class B1 metallo beta-lactamase NDM-1 expressed in Escherichia coli assessed as reduction in breakdown of cephalosporin FC-5 preincubated for 10 mins followed by cephalosporin FC-5 addition by fluorescence method; design: species or system Bacteria; summary of the method: as §1
[25] = Inhibition of Klebsiella pneumoniae class D serine beta-lactamase N-terminal His-tagged OXA-48 expressed in Escherichia coli BL21(DE3) cells assessed as reduction in breakdown of cephalosporin FC-5 in presence of aqueous sodium bicarbonate after 10 to 300 mins by fluorescence method
[26] = Inhibition of recombinant bacterial class B1 metallo beta-lactamase IMP-1 expressed in Escherichia coli assessed as reduction in breakdown of cephalosporin FC-5 preincubated for 10 mins followed by cephalosporin FC-5 addition by fluorescence method; design: species or system Bacteria; summary of the method: as §1

With O=C(O)C[C@@H]1CC[C@H](NC(=O)Cc2cccs2)B(O)O1 [VABORBACTAM] the IC50 [1] was 316000 nM, the IC50 [2] was 631000 nM and the IC50 [3] was 5000 nM. It also gave an IC50 [4] of 398000 nM, an IC50 [5] greater than 400000 nM and an IC50 [6] of 631000 nM. For the same compound, the IC50 [7] was greater than 400000 nM, the IC50 [8] was 126000 nM and the IC50 [9] was 32000 nM. It also gave an IC50 [10] of 336000 nM.

Work on NCCN[C@H]1CC[C@H](CC(=O)N[C@H]2Cc3cccc(C(=O)O)c3OB2O)CC1 yielded an MIC [11] of 16 µg/mL, an MIC [12] of 4 µg/mL and an IC50 [1] of 0.5 nM. The IC50 [3] was 301 nM, the MIC [13] was 1 µg/mL and the MIC [14] was 0.5 µg/mL. For the same compound, the MIC [15] was 8 µg/mL, the MIC [16] was 0.5 µg/mL and the inhibition [17] was “Active”. It also gave an MIC [18] of 0.5 µg/mL, an MIC [19] of 0.125 µg/mL and an IC50 [5] of 234 nM. For the same compound, the MIC [20] was 0.5 µg/mL, the IC50 [6] was 2510 nM and the IC50 [7] was 645 nM. For the same compound, the IC50 [8] was 2510 nM, the IC50 [21] was 537 nM and the IC50 [9] was 2390 nM. For the same compound, the IC50 [10] was greater than 10000 nM.

Compound NCc1ccc(C(=O)N[C@H]2Cc3cccc(C(=O)O)c3OB2O)cc1 has an IC50 [22] of 5100 nM, an IC50 [23] of 120 nM and an IC50 [4] of 85 nM. The IC50 [24] was 29 nM, the IC50 [6] was greater than 100000 nM and the IC50 [25] was 2600 nM. It also gave an IC50 [26] of 1000 nM.
